Laboratory results published in ChEMBL document CHEMBL1141110, “Structure-activity relationships of new A,D-ring modified steroids as aromatase inhibitors: design, synthesis, and biological activity evaluation” (J Med Chem, 2005).

B1: Aromatase (Homo sapiens) (protein)
chain: MVLEMLNPIHYNITSIVPEAMPAATMPVLLLTGLFLLVWNYEGTSSIPGPGYCMGIGPLISHGRFLWMGIGSACNYYNRVYGEFMRVWISGEETLIISKSSSMFHIMKHNHYSSRFGSKLGLQCIGMHEKGIIFNNNPELWKTTRPFFMKALSGPGLVRMVTVCAESLKTHLDRLEEVTNESGYVDVLTLLRRVMLDTSNTLFLRIPLDESAIVVKIQGYFDAWQALLIKPDIFFKISWLYKKYEKSVKDLKDAIEVLIAEKRRRISTEEKLEECMDFATELILAEKRGDLTRENVNQCILEMLIAAPDTMSVSLFFMLFLIAKHPNVEEAIIKEIQTVIGERDIKIDDIQKLKVMENFIYESMRYQPVVDLVMRKALEDDVIDGYPVKKGTNIILNIGRMHRLEFFPKPNEFTLENFAKNVPYRYFQPFGFGPRGCAGKYIAMVMMKAILVTLLRRFHVKTLQGQCVESIQKIHDLSLHPDETKNMLEMIFTPRNSDRCLEH

Assays:
Aromatase [1] = target: T1, Aromatase (Homo sapiens, UniProt P11511); assay: Percent inhibition at 2 uM against aromatase protein from human placental microsomes using [1-beta-3H]-androstenedione
T1 sequence (P11511 whole entry): B1 chain
Summary of the method: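 Screening used 20 µg microsomal protein from human placenta, 40 nM [1β-3H]androstenedione (1 µCi) and inhibitor at 2 µM in 67 mM K phosphate pH 7.4. Reaction was started with 150 µM NADPH and run 15 min at 37 °C. 3H2O release was measured by scintillation counting after chloroform and charcoal-dextran cleanup. Inhibition is given relative to the no-inhibitor control. Triplicates.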

Aromatase [2] = target: T1, Aromatase; assay: Inhibitory concentration against aromatase protein from human placental microsomes using [1-beta-3H]-androstenedione; Competitive inhibition
Summary of the method: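 Human placental microsomes in 67 mM K phosphate pH 7.4 with 200 nM [1β-3H]androstenedione (1 µCi) and graded inhibitor concentrations; inhibitors were dissolved in ethanol. Reaction was started with 150 µM NADPH and run 15 min at 37 °C. 3H2O was extracted with chloroform and dextran-coated charcoal, then scintillation counted. Triplicates.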

Aromatase [3] = target: T1, Aromatase; assay: Inhibition constant against aromatase protein from human placental microsomes using [1-beta-3H]-androstenedione; Competitive inhibition
Summary of the method: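 Microsomes from human placenta. Kinetic runs used 10-30 nM [1β-3H]androstenedione with 150 µM NADPH, a range of inhibitor and substrate concentrations, and 5 min at 37 °C in 67 mM K phosphate pH 7.4. Released 3H2O was separated with chloroform and dextran-coated charcoal, then scintillation counted. Inhibition type was taken from Lineweaver-Burk plots and Ki from Dixon plots. Triplicates.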

Aromatase [4] = target: T1, Aromatase; assay: Ratio of Michaelis-Menten constant and inhibition constant for aromatase enzyme; Competitive inhibition
Summary of the method: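 Ratio of substrate Km to Ki. Km for androstenedione and Ki come from the same placental-microsome kinetic runs: 10-30 nM [1β-3H]androstenedione, 150 µM NADPH, 5 min at 37 °C, with 3H2O release as the read-out. Ki was taken from Dixon plots.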

[5] = substrate: C[C@]12CCC(=O)C=C1CC[C@@H]1[C@@H]2CC[C@]2(C)C(=O)CC[C@@H]12; assay: Michaelis-Menten constant against Aromatase; set-up: species or system Homo sapiens
Summary of the method: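 Human placental microsomes (cotyledon homogenate, differential centrifugation, stored -80 °C), 67 mM potassium phosphate pH 7.4. Kinetic runs used 10-30 nM [1β-3H]androstenedione, NADPH 150 µM to start, 5 min at 37 °C. Aromatization read as released 3H2O after chloroform and dextran-charcoal extraction, by scintillation counting. Lineweaver-Burk analysis; points are means of three determinations.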

Row | Molecule | inhibition at 2 µM (Aromatase [1]) [%] | IC50 (Aromatase [2]) [nM] | Ki (Aromatase [3]) [nM] | Km/Ki (Aromatase [4]) | Km [5] [µM]
1 | C[C@]12CCC3C(CC[C@H]4[C@@H](O)[C@H](O)CC[C@]34C)C1CCC(=O)O2 (stereo partly specified) | 8.1 | – | – | – | –
2 | C[C@]12CCC3C(CC[C@H]4C=CCC[C@]34C)C1CCC2=O (stereo partly specified) | 95.9 | 225 | 50 | 1.15 | –
3 | C[C@]12CCC3C(CC[C@H]4C(O)(C#N)[C@H](O)CC[C@]34C)C1CCC(=O)O2 (stereo partly specified) | 17.6 | – | – | – | –
4 | C[C@]12CC[C@H]3O[C@H]3[C@@H]1CC[C@@H]1[C@@H]2CC[C@]2(C)C(=O)CC[C@@H]12 | 96.4 | 145 | 38 | 1.51 | –
5 | C[C@]12CC[C@H](O)[C@@H](O)[C@H]1CC[C@@H]1[C@@H]2CC[C@]2(C)C(=O)CC[C@@H]12 | 10.1 | – | – | – | –
6 | C[C@]12CC[C@@H](O)[C@H](O)[C@@H]1CC[C@@H]1[C@@H]2CC[C@]2(C)C(=O)CC[C@@H]12 | 34.6 | – | – | – | –
7 | C[C@]12CC[C@@H](O)C(=O)[C@@H]1CC[C@@H]1[C@@H]2CC[C@]2(C)C(=O)CC[C@@H]12 | 83.3 | 670 | 147 | 0.39 | –
8 | C[C@]12CCC3C(CC[C@@H]4[C@H]5O[C@H]5CC[C@]34C)C1CCC2=O (stereo partly specified) | 14.6 | – | – | – | –
9 | C[C@]12CCC(=O)C(O)=C1CC[C@@H]1[C@@H]2CC[C@]2(C)C(=O)CC[C@@H]12 [FORMESTANE] | 99.1 | 42 | – | – | –
10 | C[C@]12CCC3C(CC[C@H]4C(=O)[C@H](O)CC[C@]34C)C1CCC(=O)O2 (stereo partly specified) | 16.6 | – | – | – | –
11 | C[C@]12CCC3C(CC[C@@]4(C=O)OC(=O)CC[C@]34C)C1CCC2=O (stereo partly specified) | 11 | – | – | – | –
12 | C[C@]12CCC(=O)C(O)=C1CCC1C2CC[C@]2(C)OC(=O)CCC12 (stereo partly specified) | 72.5 | 1850 | 660 | 0.087 | –
13 | B1 | – | – | – | – | 0.0575
